Columns and labels:
P2X purinoceptor 7 [1] = target: T1, P2X purinoceptor 7 (Homo sapiens, UniProt Q99572); experiment: Antagonist activity at human cloned P2X7 receptor expressed in HEK293 cells assessed as inhibition of calcium flux by FLIPR assay; type: functional, cell-based
T1 sequence (Q99572 whole entry): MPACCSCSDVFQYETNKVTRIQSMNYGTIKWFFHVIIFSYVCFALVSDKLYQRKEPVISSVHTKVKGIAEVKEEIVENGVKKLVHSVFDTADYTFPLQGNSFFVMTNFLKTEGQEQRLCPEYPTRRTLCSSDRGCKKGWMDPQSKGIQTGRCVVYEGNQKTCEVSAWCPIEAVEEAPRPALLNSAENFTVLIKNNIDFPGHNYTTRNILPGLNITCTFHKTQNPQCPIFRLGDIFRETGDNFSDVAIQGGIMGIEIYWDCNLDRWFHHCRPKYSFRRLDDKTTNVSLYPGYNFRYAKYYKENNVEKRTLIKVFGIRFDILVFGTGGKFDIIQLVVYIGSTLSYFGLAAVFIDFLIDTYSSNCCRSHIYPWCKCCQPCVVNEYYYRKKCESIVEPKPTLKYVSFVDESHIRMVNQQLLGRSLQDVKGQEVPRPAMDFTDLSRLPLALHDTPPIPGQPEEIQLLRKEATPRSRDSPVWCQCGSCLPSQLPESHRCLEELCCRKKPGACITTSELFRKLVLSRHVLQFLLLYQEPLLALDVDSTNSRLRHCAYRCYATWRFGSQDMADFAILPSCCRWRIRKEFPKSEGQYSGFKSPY
Method in brief: (§1)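 Calcium influx read on a fluorometric imaging plate reader with Fluo-4 as the calcium-sensing dye. The P2X7 agonist was benzoylbenzoic ATP (BzATP). pIC50 values are the mean of two experiments unless otherwise indicated; some values are the mean of more than two experiments, with standard deviation shown.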

P2X purinoceptor 7 [2] = target: T2, P2X purinoceptor 7 (Rattus norvegicus, UniProt Q64663); experiment: Antagonist activity at rat cloned P2X7 receptor expressed in HEK293 cells assessed as inhibition of calcium flux by FLIPR assay; type: functional, cell-based; method in brief: as §1
T2 sequence (Q64663 whole entry): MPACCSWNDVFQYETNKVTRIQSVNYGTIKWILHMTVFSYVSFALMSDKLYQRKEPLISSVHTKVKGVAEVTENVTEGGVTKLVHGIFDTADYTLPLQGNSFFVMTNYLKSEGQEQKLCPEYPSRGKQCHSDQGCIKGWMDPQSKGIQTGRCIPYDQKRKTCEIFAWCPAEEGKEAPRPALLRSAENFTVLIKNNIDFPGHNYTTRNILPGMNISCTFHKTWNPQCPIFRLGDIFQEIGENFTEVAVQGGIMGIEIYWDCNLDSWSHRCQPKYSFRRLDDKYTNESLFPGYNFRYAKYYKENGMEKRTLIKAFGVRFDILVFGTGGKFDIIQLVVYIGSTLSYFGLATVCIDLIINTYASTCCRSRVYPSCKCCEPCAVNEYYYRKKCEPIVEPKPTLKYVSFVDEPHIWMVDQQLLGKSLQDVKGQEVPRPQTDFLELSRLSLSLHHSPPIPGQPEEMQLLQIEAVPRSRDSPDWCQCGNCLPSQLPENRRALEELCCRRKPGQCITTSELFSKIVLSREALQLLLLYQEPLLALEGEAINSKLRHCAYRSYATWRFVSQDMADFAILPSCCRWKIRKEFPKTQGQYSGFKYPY

[3] = Bioavailability in rat at 10 umol/kg, ip; type: ADME, organism-based; conditions: in vivo
Rattus norvegicus = experiment: Antinociceptive activity in ip dosed rat L5-L6 spinal nerve ligation model of neuropathic pain assessed as reduction in tactile allodynia; type: functional; parameters: Activity: scale not given: the % may be the effect or the level left
Method in brief: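 Intraperitoneal dosing in rats with L5-L6 spinal nerve ligation (Chung model). Tactile allodynia was measured by von Frey testing. ED50 in µmol/kg and maximum efficacy (%) are the mean of six animals.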

| SMILES | IC50 (P2X purinoceptor 7 [1]) | IC50 (P2X purinoceptor 7 [2]) | bioavailability [3] | Activity (Rattus norvegicus) | ED50 (Rattus norvegicus; Rattus norvegicus, Spinal nerve, ip) |
| --- | --- | --- | --- | --- | --- |
| COc1ccc(CC(=O)NC(N=C(NC#N)Nc2ccccc2F)C(C)(C)C)cc1OC (stereo not drawn) | 200 nM | 12.6 nM | – | – | – |
| COc1ccc(CC(=O)NC(NC(=NC#N)Nc2c(F)cc(F)cc2F)C(C)(C)C)cc1OC (stereo not drawn) | 100 nM | 31.6 nM | – | – | – |
| COc1ccc(CC(=O)NC(N/C(=N/C#N)Nc2cccnc2Cl)C(C)(C)C)cc1OC (stereo not drawn) | 79.4 nM | 39.8 nM | – | – | – |
| COc1ccc(CC(=O)NC(N=C(NC#N)Nc2cc(Cl)ccc2F)C(C)(C)C)cc1OC (stereo not drawn) | 79.4 nM | 20 nM | – | – | – |
| O=C(CC12CC3CC(CC(C3)C1)C2)Nc1ccc2[nH]ncc2c1 | 158 nM | 501 nM | – | – | – |
| COc1ccc(CCCC(=O)NC(NC(=NC#N)Nc2ccccc2C)C(C)(C)C)cc1 (stereo not drawn) | 79.4 nM | 31.6 nM | – | – | – |
| Cc1ccccc1N/C(=N\C#N)NC(NC(=O)Cc1ccc2c(c1)OCO2)C(C)(C)C (stereo not drawn) | 50.1 nM | 39.8 nM | – | – | – |
| COc1ccc(NC(=NC#N)NC(NC(=O)c2ccc(Cl)cc2)C(C)(Cl)Cl)c(OC)n1 (stereo not drawn) | 50.1 nM | 10 nM | – | – | – |
| CSc1ccc(CC(=O)NC(N=C(NC#N)Nc2cccnc2C)C(C)(C)C)cc1 (stereo not drawn) | 20 nM | 31.6 nM | – | – | – |
| Cc1ncccc1N/C(=N\C#N)NC(NC(=O)Cc1ccc(F)cc1)C(C)(C)C (stereo not drawn) | 100 nM | 398 nM | 52% | 0% | > 300 µmol/kg |
| Cc1ccccc1N/C(=N\C#N)NC(NC(=O)Cc1ccccc1)C(C)(C)C (stereo not drawn) | 31600 nM | 316 nM | – | – | – |
| COc1ccc(CC(=O)NC(N/C(=N/C#N)Nc2c(F)cccc2F)C(C)(C)C)cc1OC (stereo not drawn) | 200 nM | 31.6 nM | – | – | – |
| COc1ccc(CC(=O)NC(N/C(=N/C#N)Nc2ccccc2C)C(C)(C)C)cc1 (stereo not drawn) | 63.1 nM | 31.6 nM | – | – | – |

Continued by falling IC50 (P2X purinoceptor 7 [1]), values first:

| IC50 (P2X purinoceptor 7 [1]) | IC50 (P2X purinoceptor 7 [2]) | SMILES | bioavailability [3] | Activity (Rattus norvegicus) | ED50 (Rattus norvegicus; Rattus norvegicus, Spinal nerve, ip) |
| --- | --- | --- | --- | --- | --- |
| 7940 nM | 2510 nM | COc1ccc(C(=O)NC(N=C(NC#N)Nc2ccccc2C)C(C)(C)C)cc1 (stereo not drawn) | – | – | – |
| 3160 nM | 79.4 nM | COc1ccc(CC(=O)NC(N=C(NC#N)Nc2cccc(F)c2)C(C)(C)C)cc1OC (stereo not drawn) | – | – | – |
| 1580 nM | 158 nM | COc1ccc(CC(=O)NC(N/C(=N/C#N)Nc2cccc3cccnc23)C(C)(C)C)cc1OC (stereo not drawn) | – | – | – |
| 398 nM | 316 nM | COc1ccc(CC(=O)NC(N=C(NC#N)Nc2cc(F)cc(F)c2)C(C)(C)C)cc1OC (stereo not drawn) | – | – | – |
| 316 nM | 100 nM | COc1ccc(CC(=O)NC(N/C(=N/C#N)Nc2cccc(F)c2F)C(C)(C)C)cc1OC (stereo not drawn) | – | – | – |
| 251 nM | 63.1 nM | COc1cc(CC(=O)NC(N/C(=N/C#N)Nc2ccccc2C)C(C)(C)C)cc(OC)c1 (stereo not drawn) | – | – | – |
| 200 nM | 1000 nM | COc1cc(OC)cc(C(=O)NC(N/C(=N/C#N)Nc2cccnc2C)C(C)(Cl)Cl)c1 (stereo not drawn) | – | – | – |
| 200 nM | 316 nM | COc1ccc(CCC(=O)NC(N=C(NC#N)Nc2ccccc2C)C(C)(C)C)cc1OC (stereo not drawn) | – | – | – |
| 158 nM | 25.1 nM | COc1ccccc1NC(=NC(NC(=O)Cc1ccc(OC)c(OC)c1)C(C)(C)C)NC#N (stereo not drawn) | – | – | – |
| 100 nM | 20 nM | COc1ccc(CC(=O)NC(N/C(=N/C#N)Nc2cc(F)ccc2F)C(C)(C)C)cc1OC (stereo not drawn) | – | – | – |
| 100 nM | 50.1 nM | COc1ccc(CC(=O)NC(NC(=S)Nc2ccccc2C)C(Cl)(Cl)Cl)cc1OC (stereo not drawn) | – | – | – |
| 100 nM | 39.8 nM | COc1ccc(CC(=O)NC(NC(=NC#N)Nc2cccnc2OC)C(C)(C)C)cc1OC (stereo not drawn) | – | – | – |
| 63.1 nM | 12.6 nM | COc1ccc(CC(=O)NC(NC(=NC#N)Nc2ccccc2C)C(C)(C)C)cc1OC (single isomer, unassigned; (+)) | – | – | – |
| 31.6 nM | 7.94 nM | COc1ccc(CC(=O)NC(NC(=NC#N)Nc2cccnc2OC)C(C)(Cl)Cl)cc1OC (stereo not drawn) | – | – | – |
| 31.6 nM | 31.6 nM | CC(C)(C)C(NC(=O)Cc1cccc2ccccc12)NC(=NC#N)Nc1cccc2ncccc12 (stereo not drawn) | – | – | – |
| 31.6 nM | 7.94 nM | CSc1ccc(CC(=O)NC(N=C(NC#N)Nc2ccccc2C)C(C)(C)C)cc1 (stereo not drawn) | – | – | – |
| 10 nM | 10 nM | CC(C)(C)C(N=C(NC#N)Nc1cccc2ncccc12)NC(=O)Cc1ccc2c(c1)OCCO2 (stereo not drawn) | – | – | – |

— ChEMBL document CHEMBL1138502, “Discovery and biological evaluation of novel cyanoguanidine P2X(7) antagonists with analgesic activity in a rat model of neuropathic pain” (J Med Chem, 2009)
